Source: ChEMBL document CHEMBL5113430, “Evaluation of chromane derivatives: Promising privileged scaffolds for lead discovery within Alzheimer's disease” (Bioorg Med Chem, 2022)
Activity calls are given as the source filed them. The calls are words filed in the database; no cut-off is given here.

Legend:
[1] = target: T1, Amine oxidase [flavin-containing] B (Homo sapiens, UniProt P27338); assay: Inhibition of recombinant MAO-B (unknown origin) expressed in baculovirus infected BTI cells assessed as reduction in 4-hydroxyquinoline level using kynuramine as a substrate at 1 uM incubated for 20 mins by discontinuous fluorimetric assay relative to control; conditions: read-out: INH
T1 sequence (P27338 whole entry): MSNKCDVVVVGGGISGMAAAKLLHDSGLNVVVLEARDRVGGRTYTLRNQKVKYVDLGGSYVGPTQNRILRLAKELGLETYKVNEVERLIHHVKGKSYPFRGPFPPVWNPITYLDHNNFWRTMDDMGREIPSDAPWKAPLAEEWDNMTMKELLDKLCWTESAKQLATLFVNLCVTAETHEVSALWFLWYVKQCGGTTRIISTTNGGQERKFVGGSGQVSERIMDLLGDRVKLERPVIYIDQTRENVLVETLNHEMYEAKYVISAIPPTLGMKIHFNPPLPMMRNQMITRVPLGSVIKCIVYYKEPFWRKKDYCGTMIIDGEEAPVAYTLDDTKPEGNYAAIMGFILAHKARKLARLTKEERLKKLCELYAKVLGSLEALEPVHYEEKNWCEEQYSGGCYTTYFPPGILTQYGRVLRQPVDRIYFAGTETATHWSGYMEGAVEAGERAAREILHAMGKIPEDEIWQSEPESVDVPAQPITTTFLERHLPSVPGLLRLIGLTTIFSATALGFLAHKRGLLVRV

[2] = target: T2, Amine oxidase [flavin-containing] A (Homo sapiens, UniProt P21397); assay: Inhibition of recombinant MAO-A (unknown origin) expressed in baculovirus infected BTI cells assessed as reduction in 4-hydroxyquinoline level using kynuramine as a substrate at 1 uM incubated for 20 mins by discontinuous fluorimetric assay relative to control
T2 sequence (P21397 whole entry): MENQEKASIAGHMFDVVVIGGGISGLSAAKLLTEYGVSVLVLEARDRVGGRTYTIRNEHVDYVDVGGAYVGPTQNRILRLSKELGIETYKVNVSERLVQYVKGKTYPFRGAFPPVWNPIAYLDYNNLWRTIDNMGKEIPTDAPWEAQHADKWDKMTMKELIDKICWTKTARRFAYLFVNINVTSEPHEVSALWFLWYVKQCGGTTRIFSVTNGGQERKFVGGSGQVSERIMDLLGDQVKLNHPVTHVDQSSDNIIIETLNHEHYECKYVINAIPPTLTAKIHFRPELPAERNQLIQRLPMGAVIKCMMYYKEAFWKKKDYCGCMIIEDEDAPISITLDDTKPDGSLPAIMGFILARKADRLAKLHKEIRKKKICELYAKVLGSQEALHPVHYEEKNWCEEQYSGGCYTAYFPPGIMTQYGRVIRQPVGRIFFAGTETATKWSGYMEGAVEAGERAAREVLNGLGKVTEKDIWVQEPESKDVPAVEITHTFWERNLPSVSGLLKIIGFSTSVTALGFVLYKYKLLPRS
Procedure, shortened: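 Discontinuous fluorimetric assay with recombinant membrane-bound MAO-A and kynuramine at two-fold KM (KM = 30 μM). Test compound at 1 μM, from a 1 mM DMSO stock. Incubated 20 min at 37 °C, stopped with 2 N NaOH. 4-hydroxyquinoline read at ex 320 nm / em 405 nm. Percent inhibition against no-inhibitor control, mean ± SD of two independent experiments in duplicate.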

Cholinesterase [3] = target: T3, Cholinesterase (Equus caballus, UniProt P81908); assay: Inhibition of Equine serum BuChE using S-butyrylthiocholine iodide as a substrate and measured for 125 sec by DTNB based Ellman's method
T3 sequence (P81908 whole entry): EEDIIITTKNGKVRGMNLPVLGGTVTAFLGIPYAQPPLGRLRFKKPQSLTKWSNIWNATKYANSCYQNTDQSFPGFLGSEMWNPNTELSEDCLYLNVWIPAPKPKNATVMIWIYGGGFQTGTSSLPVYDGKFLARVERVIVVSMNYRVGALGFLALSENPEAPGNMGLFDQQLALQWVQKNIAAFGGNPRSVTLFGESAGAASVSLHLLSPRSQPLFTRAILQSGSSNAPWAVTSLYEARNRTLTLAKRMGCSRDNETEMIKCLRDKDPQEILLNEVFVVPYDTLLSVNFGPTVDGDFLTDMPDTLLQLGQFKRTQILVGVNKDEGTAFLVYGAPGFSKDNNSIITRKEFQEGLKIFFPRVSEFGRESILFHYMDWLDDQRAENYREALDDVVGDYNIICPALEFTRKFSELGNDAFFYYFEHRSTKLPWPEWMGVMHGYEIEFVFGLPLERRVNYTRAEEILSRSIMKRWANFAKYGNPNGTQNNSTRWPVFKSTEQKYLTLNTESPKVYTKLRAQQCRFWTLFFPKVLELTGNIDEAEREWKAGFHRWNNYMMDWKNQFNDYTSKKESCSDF

Acetylcholinesterase [4] = target: T4, Acetylcholinesterase (Electrophorus electricus, UniProt O42275); assay: Inhibition of electric eel AChE using […] as a substrate and measured for 125 sec by DTNB based Ellman's method
T4 sequence (O42275 whole entry): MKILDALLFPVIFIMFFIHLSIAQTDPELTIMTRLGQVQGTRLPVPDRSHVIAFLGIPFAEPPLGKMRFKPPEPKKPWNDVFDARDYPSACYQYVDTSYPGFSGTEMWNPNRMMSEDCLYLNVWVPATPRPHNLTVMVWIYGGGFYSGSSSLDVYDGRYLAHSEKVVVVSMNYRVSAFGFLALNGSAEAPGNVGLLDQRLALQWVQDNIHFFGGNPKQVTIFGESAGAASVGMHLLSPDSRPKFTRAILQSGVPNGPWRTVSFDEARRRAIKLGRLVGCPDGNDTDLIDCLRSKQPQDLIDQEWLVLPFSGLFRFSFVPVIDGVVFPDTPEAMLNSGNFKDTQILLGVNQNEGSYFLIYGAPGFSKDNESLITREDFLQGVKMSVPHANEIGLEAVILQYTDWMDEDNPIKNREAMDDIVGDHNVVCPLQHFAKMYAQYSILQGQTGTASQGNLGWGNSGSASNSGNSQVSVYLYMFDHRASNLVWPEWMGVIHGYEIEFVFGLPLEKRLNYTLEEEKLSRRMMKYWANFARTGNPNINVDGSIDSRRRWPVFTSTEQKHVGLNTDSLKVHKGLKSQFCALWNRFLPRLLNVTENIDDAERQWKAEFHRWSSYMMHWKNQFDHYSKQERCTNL

Cholinesterase [5] = target: T3, Cholinesterase; assay: Inhibition of Equine serum BuChE assessed as inhibitory constants for binding the free enzyme using S-butyrylthiocholine iodide as a substrate by Cornish-Bowden plot analysis
Procedure, shortened: (§1)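 Equine BuChE, Ellman method: 50 μM phosphate buffer pH 8.0, 0.975 mM DTNB, 1.25% DMSO, 25 °C, read at 405 nm over 125 s. Runs used 5 butyrylthiocholine levels (1/4 to 4 × KM) and 3–4 inhibitor levels giving roughly 30–80% inhibition. KM and Vmax came from nonlinear regression. Mode of inhibition and constants came from Cornish-Bowden plots.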

Cholinesterase [6] = target: T3, Cholinesterase; assay: Inhibition of Equine serum BuChE assessed as inhibitory constants for binding the enzyme-substrate complex using S-butyrylthiocholine iodide as a substrate by Cornish-Bowden plot analysis; procedure, shortened: as §1
[7] = target: T1, Amine oxidase [flavin-containing] B; assay: Inhibition of human MAO-B assessed as shielding effect on inhibitor […] at 0.016 mM incubated for 20 min by STD-NMR spectroscopy; conditions: 16 µM
Procedure, shortened: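 MAO-B incubated with the N-propargyl inhibitor and followed by 1H NMR, with spectra recorded every 5 min. The spectrum of inhibitor alone was compared with the inhibitor–enzyme mixture at 20 min, watching shifts of inhibitor protons, especially the propargyl proton. Ligand-only controls and blanks checked for direct saturation. Water suppression at 4.7 ppm.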

[8] = target: Cholinesterase (Equus caballus) (UniProt P81908); assay: Inhibition of equine serum BuChE at 0.8 mM by STD-NMR spectroscopy
Chain of Cholinesterase (Equus caballus) (P81908 whole entry): as the sequence (P81908 whole entry) above
Procedure, shortened: (§2)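 STD-NMR with 5 μM equine BuChE in D2O; ligand stocks of 8.8 and 4.8 mM. Saturation times for buildup curves 0.25–5 s, total experiment time held at 6.5 s. Water suppression at 4.7 ppm, sweep width 20.03 ppm. Blanks checked for direct ligand saturation.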

Acetylcholinesterase [9] = target: T4, Acetylcholinesterase; assay: Inhibition of electric eel AChE using […] as a substrate and measured upto 180 sec by DTNB based Ellman's method
[10] = target: Cholinesterase (Equus caballus) (UniProt P81908); assay: Inhibition of equine serum BuChE at 1.47 mM by STD-NMR spectroscopy; procedure, shortened: as §2

CC1(C)COc2ccccc2C1N (configuration not stated)
inhibition at 1 µM [1]: 3.7% | inhibition at 1 µM [2]: -3.8% | IC50 (Cholinesterase [3]): 38 µM

CC1(C)COc2cc3ccccc3cc2C1O (configuration not stated)
IC50 (Acetylcholinesterase [4]): > 100 µM | IC50 (Cholinesterase [3]): 50 µM

CCOc1cc(C#N)cc2c1OCC(C)(C)C2=O
inhibition at 1 µM [1]: 4.7% | IC50 (Acetylcholinesterase [4]): > 100 µM | inhibition at 1 µM [2]: 20.5% | IC50 (Cholinesterase [3]): > 100 µM

CC1(C)COc2cc(F)c(F)cc2C1O (configuration not stated)
IC50 (Acetylcholinesterase [4]): > 100 µM | IC50 (Cholinesterase [3]): 28 µM

CC1(C)COc2c(ccc3cccnc23)C1O (configuration not stated)
Ki (Cholinesterase [5]): 7.2 µM | IC50 (Acetylcholinesterase [4]): > 100 µM | Ki (Cholinesterase [6]): 13.7 µM | IC50 (Cholinesterase [3]): 5 µM

C#CCN(C)CCCOc1ccc(Cl)cc1Cl [CLORGILINE]
inhibition at 1 µM [2]: 99.8%

CC1(C)COc2cc(F)ccc2C1=O
IC50 (Acetylcholinesterase [4]): > 100 µM | IC50 (Cholinesterase [3]): > 100 µM

C#CCNC1c2cc(C)ccc2OCC1(C)C (configuration not stated)
inhibition at 1 µM [1]: -6.8% | inhibition at 1 µM [2]: -9.4%

CC1(C)COc2ccccc2C1O (configuration not stated)
inhibition at 1 µM [1]: 8% | IC50 (Acetylcholinesterase [4]): > 100 µM | inhibition at 1 µM [2]: 24.3% | IC50 (Cholinesterase [3]): 40 µM

Cc1ccc2c(c1)C(N)C(C)(C)CO2 (configuration not stated)
IC50 (Cholinesterase [3]): 67 µM

COc1cccc2c1C(=O)C(C)(C)CO2
inhibition at 1 µM [1]: 5.9% | IC50 (Acetylcholinesterase [4]): > 100 µM | inhibition at 1 µM [2]: 12.1% | IC50 (Cholinesterase [3]): 12 µM

CC1(C)COc2c(ccc3cccnc23)C1=O
inhibition at 1 µM [1]: 4.8% | IC50 (Acetylcholinesterase [4]): > 100 µM | inhibition at 1 µM [2]: 14.8% | IC50 (Cholinesterase [3]): 6.4 µM

CC1(C)COc2cc3ccccc3cc2C1=O
inhibition at 1 µM [1]: 27.7% | IC50 (Acetylcholinesterase [4]): > 100 µM | inhibition at 1 µM [2]: 16.4% | IC50 (Cholinesterase [3]): 3.1 µM

CC1(C)COc2cc(F)c(F)cc2C1=O
IC50 (Acetylcholinesterase [4]): > 100 µM | IC50 (Cholinesterase [3]): > 100 µM

CC1(C)COc2ccc3ccccc3c2C1N (configuration not stated)
inhibition at 1 µM [1]: 2.7% | inhibition at 1 µM [2]: 12.5% | IC50 (Cholinesterase [3]): 52 µM

CC1(C)COc2ccc(C#N)cc2C1O (configuration not stated)
IC50 (Acetylcholinesterase [4]): > 100 µM | IC50 (Cholinesterase [3]): 18 µM

COc1cccc2c1OCC(C)(C)C2=O
IC50 (Acetylcholinesterase [4]): > 100 µM | IC50 (Cholinesterase [3]): > 100 µM

COc1cccc2c1C(O)C(C)(C)CO2 (configuration not stated)
inhibition at 1 µM [1]: 5.3% | IC50 (Acetylcholinesterase [4]): > 100 µM | inhibition at 1 µM [2]: 11.5% | IC50 (Cholinesterase [3]): > 100 µM

CC1(C)COc2c(OC(F)(F)F)cccc2C1=O
IC50 (Acetylcholinesterase [4]): > 100 µM | IC50 (Cholinesterase [3]): 4.3 µM

CCOc1cc(C#N)cc2c1OCC(C)(C)C2O (configuration not stated)
IC50 (Acetylcholinesterase [4]): > 100 µM | IC50 (Cholinesterase [3]): 7.3 µM

CC1(C)COc2ccccc2C1=O
inhibition at 1 µM [1]: 9.2% | IC50 (Acetylcholinesterase [4]): > 100 µM | inhibition at 1 µM [2]: 9.7% | IC50 (Cholinesterase [3]): 43 µM

CC1(C)COc2ccc(F)cc2C1=O
IC50 (Acetylcholinesterase [4]): > 100 µM | IC50 (Cholinesterase [3]): 33 µM

C#CCNC1c2ccccc2OCC1(C)C (configuration not stated)
inhibition at 1 µM [1]: 11.6% | inhibition (INH) [7]: Active

C#CCN(Cc1ccccc1)C1c2cccc(OC)c2OCC1(C)C (configuration not stated)
inhibition at 1 µM [1]: 14.7% | inhibition at 1 µM [2]: 4.3%

C#CCNC1c2cccc(OC)c2OCC1(C)C (configuration not stated)
inhibition at 1 µM [1]: 13.8% | inhibition at 1 µM [2]: 4.6%

COc1cccc2c1OCC(C)(C)C2N (configuration not stated)
Ki (Cholinesterase [5]): 9 µM | inhibition at 1 µM [1]: 4.3% | inhibition at 1 µM [2]: -0.7% | Ki (Cholinesterase [6]): 19.1 µM | inhibition [8]: Active | IC50 (Cholinesterase [3]): 7.6 µM

O=C1CC(OCCCCCSC(=S)N2CCCCC2)Oc2ccccc21 (configuration not stated)
IC50 (Acetylcholinesterase [9]): 0.1 µM

C[C@H](NCc1ccc(OCc2cccc(F)c2)cc1)C(N)=O [SAFINAMIDE]
inhibition at 1 µM [2]: 1.8%

Cc1ccc2c(c1)C(O)C(C)(C)CO2 (configuration not stated)
IC50 (Acetylcholinesterase [4]): > 100 µM | IC50 (Cholinesterase [3]): > 100 µM

NC1CCOc2ccccc21 (configuration not stated)
inhibition at 1 µM [1]: 4.8% | inhibition at 1 µM [2]: -0.7%

CC1(C)COc2ccc(F)cc2C1O (configuration not stated)
inhibition at 1 µM [1]: 8.3% | IC50 (Acetylcholinesterase [4]): > 100 µM | inhibition at 1 µM [2]: 16.5% | IC50 (Cholinesterase [3]): > 100 µM

C#CCN(Cc1ccccc1)C1c2ccccc2OCC1(C)C (configuration not stated)
inhibition at 1 µM [1]: 2.9% | inhibition at 1 µM [2]: -10.6%

CC1(C)COc2cc3ccccc3cc2C1N (configuration not stated)
Ki (Cholinesterase [5]): 18 µM | inhibition at 1 µM [1]: 7.5% | inhibition at 1 µM [2]: 13.3% | Ki (Cholinesterase [6]): 11 µM | IC50 (Cholinesterase [3]): 8.9 µM

CC1(C)COc2ccc3ccccc3c2C1O (configuration not stated)
IC50 (Acetylcholinesterase [4]): > 100 µM | IC50 (Cholinesterase [3]): 33 µM

CC1(C)COc2ccc3ccccc3c2C1=O
Ki (Cholinesterase [5]): 2 µM | inhibition [10]: Active | inhibition at 1 µM [1]: 5.1% | IC50 (Acetylcholinesterase [4]): > 100 µM | inhibition at 1 µM [2]: 23.2% | Ki (Cholinesterase [6]): 6.7 µM | IC50 (Cholinesterase [3]): 2.9 µM

CC1(C)COc2cc(F)ccc2C1O (configuration not stated)
IC50 (Acetylcholinesterase [4]): > 100 µM | IC50 (Cholinesterase [3]): 18 µM

CC1(C)COc2ncccc2C1=O
IC50 (Acetylcholinesterase [4]): > 100 µM | IC50 (Cholinesterase [3]): > 100 µM
